According to ChEMBL document CHEMBL4229410, “Facile construction of fused benzimidazole-isoquinolinones that induce cell-cycle arrest and apoptosis in colorectal cancer cells” (Bioorg Med Chem, 2018):

How the values were obtained:
[1] = test system: SW-620; experiment: Induction of apoptosis in human SW620 cells assessed as early apoptotic cells at 25 uM after 48 hrs by Annexin-V-FITC/propidium iodide staining based flow cytometry (reference value: 0.4%); format: functional
[2] = test system: HT-29; experiment: Antiproliferative activity against human HT-29 cells after 48 hrs by BrdU/DAPI staining based immunofluorescence assay; format: functional, cell-based
Method in brief: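 Cells seeded at 20,000 per well after reaching 80% confluence; exposed 48 h to 0, 25, 50, 75 μM, then 10 μM BrdU for 2 h. Paraformaldehyde fixation, 2 M HCl 30 min, 10% goat serum block, anti-BrdU primary overnight at 4 °C, secondary 120 min at room temperature, DAPI 300 nM. Fluorescence microscopy; percent BrdU-positive nuclei, mean ± SD of three independent experiments.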

[3] = biological target: Dual specificity tyrosine-phosphorylation-regulated kinase 1B (Homo sapiens, UniProt Q9Y463); experiment: Binding affinity to full length human DYRK1B (M1 to S629 residues) expressed in bacterial expression system by KINOMEscan assay
[4] = test system: HT-29; experiment: Cell cycle arrest in human HT-29 cells assessed as accumulation at G2-phase at 50 uM after 48 hrs by propidium iodide staining based flow cytometry (reference value: 15.45%); format: functional
[5] = biological target: Inhibitor of nuclear factor kappa-B kinase subunit beta (Homo sapiens, UniProt O14920); experiment: Binding affinity to full length human IKKbeta (M1 to S756 residues) expressed in mammalian expression system by KINOMEscan assay
[6] = biological target: Non-receptor tyrosine-protein kinase TYK2 (Homo sapiens, UniProt P29597); experiment: Binding affinity to human TYK2 JH1 catalytic domain (V877 to C1187 residues) expressed in mammalian expression system by KINOMEscan assay
[7] = biological target: Phosphatidylinositol 4,5-bisphosphate 3-kinase catalytic subunit gamma isoform (Homo sapiens, UniProt P48736); experiment: Inhibition of human PIK3CG (S144 to A1102 residues) expressed in mammalian expression system assessed as residual activity at 5 uM by KINOMEscan assay relative to control
[8] = biological target: Insulin-like growth factor 1 receptor (Homo sapiens, UniProt P08069); experiment: Inhibition of human IGF1R (L972 to D1294 residues) expressed in bacterial expression system assessed as residual activity at 5 uM by KINOMEscan assay relative to control
[9] = biological target: Cyclin-dependent kinase 16 (Homo sapiens, UniProt Q00536); experiment: Binding affinity to human PCTK1 (G160 to A474 residues) expressed in mammalian expression system by KINOMEscan assay
[10] = biological target: Mast/stem cell growth factor receptor Kit (Homo sapiens, UniProt P10721); experiment: Binding affinity to human KIT (I571 to D952 residues) expressed in bacterial expression system by KINOMEscan assay
[11] = biological target: Mast/stem cell growth factor receptor Kit (Homo sapiens, UniProt P10721, D816V); experiment: Binding affinity to human KIT (I571 to D952 residues) D816V mutant expressed in bacterial expression system by KINOMEscan assay
[12] = biological target: Receptor tyrosine-protein kinase erbB-4 (Homo sapiens, UniProt Q15303); experiment: Binding affinity to human ERBB4 (L690 to K994 residues) expressed in bacterial expression system by KINOMEscan assay
[13] = biological target: Serine/threonine-protein kinase PAK 1 (Homo sapiens, UniProt Q13153); experiment: Inhibition of human PAK1 (S149 to H545 residues) expressed in bacterial expression system assessed as residual activity at 5 uM by KINOMEscan assay relative to control
[14] = biological target: TGF-beta receptor type-1 (Homo sapiens) (UniProt P36897); experiment: Inhibition of human TGFBR1 (D179 to M503 residues) expressed in bacterial expression system assessed as residual activity at 5 uM by KINOMEscan assay relative to control
[15] = biological target: MAP/microtubule affinity-regulating kinase 3 (Homo sapiens, UniProt P27448); experiment: Inhibition of full length human MARK3 (M1 to L729 residues) expressed in bacterial expression system assessed as residual activity at 5 uM by KINOMEscan assay relative to control
[16] = test system: SW-620; experiment: Upregulation of p21 expression in human SW620 cells after 48 hrs by Western blot analysis; format: functional, cell-based
[17] = biological target: Cyclin-dependent kinase 7 (Homo sapiens, UniProt P50613); experiment: Binding affinity to full length human CDK7 (M1 to L344 residues) expressed in mammalian expression system by KINOMEscan assay
[18] = biological target: Mitogen-activated protein kinase 10 (Homo sapiens, UniProt P53779); experiment: Binding affinity to human JNK3 (V28 to Q422 residues) expressed in mammalian expression system by KINOMEscan assay
[19] = biological target: Serine/threonine-protein kinase pim-3 (Homo sapiens, UniProt Q86V86); experiment: Binding affinity to human PIM3 (G16 to A317 residues) expressed in bacterial expression system by KINOMEscan assay
[20] = biological target: Serine/threonine-protein kinase ULK2 (Homo sapiens, UniProt Q8IYT8); experiment: Binding affinity to human ULK2 (M1 to S301 residues) expressed in mammalian expression system by KINOMEscan assay
[21] = biological target: Receptor tyrosine-protein kinase erbB-2 (Homo sapiens, UniProt P04626); experiment: Binding affinity to human ERBB2 (K646 to V1225 residues) expressed in mammalian expression system by KINOMEscan assay
[22] = biological target: Phosphatidylinositol 4-phosphate 3-kinase C2 domain-containing subunit beta (Homo sapiens, UniProt O00750); experiment: Binding affinity to human PIK3C2B (M1 to L1634 residues) expressed in mammalian expression system by KINOMEscan assay
[23] = biological target: Tyrosine-protein kinase ABL1 (Homo sapiens, UniProt P00519, E255K); experiment: Binding affinity to human phosphorylated ABL1 E255K mutant (S229 to K512 residues) expressed in mammalian expression system by KINOMEscan assay
[24] = biological target: Rho-associated protein kinase 2 (Homo sapiens, UniProt O75116); experiment: Inhibition of human ROCK2 (M1 to T431 residues) expressed in mammalian expression system assessed as residual activity at 5 uM by KINOMEscan assay relative to control
[25] = biological target: Receptor-type tyrosine-protein kinase FLT3 (Homo sapiens, UniProt P36888); experiment: Binding affinity to human FLT3 (V592 to Y969 residues) expressed in bacterial expression system by KINOMEscan assay
[26] = biological target: Mitogen-activated protein kinase 8 (Homo sapiens, UniProt P45983); experiment: Binding affinity to full length human JNK1 (M1 to Q384 residues) expressed in mammalian expression system by KINOMEscan assay
[27] = biological target: Serine/threonine-protein kinase pim-2 (Homo sapiens, UniProt Q9P1W9); experiment: Inhibition of human PIM2 (M1 to E291 residues) expressed in bacterial expression system assessed as residual activity at 5 uM by KINOMEscan assay relative to control
Serine/threonine-protein kinase pim-2, sequence (Q9P1W9 whole entry, looked up, the tested form may be a part): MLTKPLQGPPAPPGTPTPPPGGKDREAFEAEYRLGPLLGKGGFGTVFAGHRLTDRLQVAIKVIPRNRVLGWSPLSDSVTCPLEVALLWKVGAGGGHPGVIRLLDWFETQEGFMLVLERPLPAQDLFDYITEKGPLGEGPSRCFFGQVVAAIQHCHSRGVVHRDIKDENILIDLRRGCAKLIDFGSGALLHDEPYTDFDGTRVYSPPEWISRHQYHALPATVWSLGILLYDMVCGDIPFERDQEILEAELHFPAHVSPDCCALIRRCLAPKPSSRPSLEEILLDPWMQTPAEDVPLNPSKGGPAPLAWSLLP

Insulin-like growth factor 1 receptor, sequence (P08069 31-736 limits assumed): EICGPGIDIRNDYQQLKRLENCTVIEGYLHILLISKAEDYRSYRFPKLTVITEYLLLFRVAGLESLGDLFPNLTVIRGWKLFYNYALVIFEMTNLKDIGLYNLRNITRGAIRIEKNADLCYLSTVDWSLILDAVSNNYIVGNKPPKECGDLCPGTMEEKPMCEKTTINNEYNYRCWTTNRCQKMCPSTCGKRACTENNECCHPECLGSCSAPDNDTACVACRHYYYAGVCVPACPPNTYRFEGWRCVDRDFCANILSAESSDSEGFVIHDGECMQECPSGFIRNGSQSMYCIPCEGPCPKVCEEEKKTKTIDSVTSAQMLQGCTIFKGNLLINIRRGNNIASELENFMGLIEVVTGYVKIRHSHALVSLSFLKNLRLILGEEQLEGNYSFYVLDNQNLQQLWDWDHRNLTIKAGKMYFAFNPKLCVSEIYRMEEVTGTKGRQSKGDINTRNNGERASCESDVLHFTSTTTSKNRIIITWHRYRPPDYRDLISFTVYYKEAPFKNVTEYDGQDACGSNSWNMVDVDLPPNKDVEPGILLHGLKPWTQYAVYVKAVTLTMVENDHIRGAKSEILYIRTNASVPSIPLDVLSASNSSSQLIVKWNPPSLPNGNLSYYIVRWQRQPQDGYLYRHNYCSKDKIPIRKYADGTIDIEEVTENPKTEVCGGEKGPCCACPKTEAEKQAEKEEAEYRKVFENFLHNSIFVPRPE
Insulin-like growth factor 1 receptor, sequence (P08069 741-1367 limits assumed): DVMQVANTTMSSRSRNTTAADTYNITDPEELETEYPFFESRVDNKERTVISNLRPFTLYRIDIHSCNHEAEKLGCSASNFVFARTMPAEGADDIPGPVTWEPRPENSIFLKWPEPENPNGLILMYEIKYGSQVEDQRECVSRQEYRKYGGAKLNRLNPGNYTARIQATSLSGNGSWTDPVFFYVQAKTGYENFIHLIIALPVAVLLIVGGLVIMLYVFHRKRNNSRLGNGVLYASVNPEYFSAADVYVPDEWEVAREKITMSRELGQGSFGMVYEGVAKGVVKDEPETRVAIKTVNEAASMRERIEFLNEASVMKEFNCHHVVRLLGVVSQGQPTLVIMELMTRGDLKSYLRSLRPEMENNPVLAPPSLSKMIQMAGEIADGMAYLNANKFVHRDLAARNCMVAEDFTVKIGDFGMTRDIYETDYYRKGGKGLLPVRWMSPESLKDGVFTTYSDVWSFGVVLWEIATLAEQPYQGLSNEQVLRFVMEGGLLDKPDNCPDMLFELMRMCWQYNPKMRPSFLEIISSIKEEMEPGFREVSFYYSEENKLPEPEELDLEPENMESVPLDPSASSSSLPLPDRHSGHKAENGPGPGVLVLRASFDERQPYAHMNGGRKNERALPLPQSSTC
Tyrosine-protein kinase ABL1, sequence (P00519 whole entry E255K, the tested form may be a part): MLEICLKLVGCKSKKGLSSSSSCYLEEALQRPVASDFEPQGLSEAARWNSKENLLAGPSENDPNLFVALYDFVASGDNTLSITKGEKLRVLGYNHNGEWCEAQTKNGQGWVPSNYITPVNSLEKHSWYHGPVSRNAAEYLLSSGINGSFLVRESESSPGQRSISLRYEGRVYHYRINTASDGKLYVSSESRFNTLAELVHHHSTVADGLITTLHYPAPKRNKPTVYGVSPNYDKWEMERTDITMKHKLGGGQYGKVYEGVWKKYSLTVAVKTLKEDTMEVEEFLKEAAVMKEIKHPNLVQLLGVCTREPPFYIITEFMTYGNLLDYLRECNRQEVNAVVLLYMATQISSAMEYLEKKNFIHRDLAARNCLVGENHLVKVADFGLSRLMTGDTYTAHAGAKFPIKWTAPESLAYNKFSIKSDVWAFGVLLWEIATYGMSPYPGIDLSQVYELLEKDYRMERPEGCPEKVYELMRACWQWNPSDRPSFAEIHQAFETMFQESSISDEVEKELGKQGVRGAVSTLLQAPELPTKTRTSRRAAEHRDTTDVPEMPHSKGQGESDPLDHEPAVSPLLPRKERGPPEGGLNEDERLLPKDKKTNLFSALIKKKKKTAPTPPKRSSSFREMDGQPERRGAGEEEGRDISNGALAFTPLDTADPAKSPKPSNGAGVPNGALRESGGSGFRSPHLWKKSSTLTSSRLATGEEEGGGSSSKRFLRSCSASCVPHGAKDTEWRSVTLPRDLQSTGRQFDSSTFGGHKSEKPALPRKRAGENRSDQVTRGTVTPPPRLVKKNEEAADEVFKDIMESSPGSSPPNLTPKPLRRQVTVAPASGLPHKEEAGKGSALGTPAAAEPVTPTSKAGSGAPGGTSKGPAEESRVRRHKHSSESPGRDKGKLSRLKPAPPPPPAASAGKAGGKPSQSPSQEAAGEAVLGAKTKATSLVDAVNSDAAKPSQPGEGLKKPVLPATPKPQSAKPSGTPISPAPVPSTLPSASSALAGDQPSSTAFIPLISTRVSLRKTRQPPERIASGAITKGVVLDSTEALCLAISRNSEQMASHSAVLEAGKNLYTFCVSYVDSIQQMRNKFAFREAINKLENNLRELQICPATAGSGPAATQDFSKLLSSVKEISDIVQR
Serine/threonine-protein kinase PAK 1, sequence (Q13153 whole entry, the tested form may be a part): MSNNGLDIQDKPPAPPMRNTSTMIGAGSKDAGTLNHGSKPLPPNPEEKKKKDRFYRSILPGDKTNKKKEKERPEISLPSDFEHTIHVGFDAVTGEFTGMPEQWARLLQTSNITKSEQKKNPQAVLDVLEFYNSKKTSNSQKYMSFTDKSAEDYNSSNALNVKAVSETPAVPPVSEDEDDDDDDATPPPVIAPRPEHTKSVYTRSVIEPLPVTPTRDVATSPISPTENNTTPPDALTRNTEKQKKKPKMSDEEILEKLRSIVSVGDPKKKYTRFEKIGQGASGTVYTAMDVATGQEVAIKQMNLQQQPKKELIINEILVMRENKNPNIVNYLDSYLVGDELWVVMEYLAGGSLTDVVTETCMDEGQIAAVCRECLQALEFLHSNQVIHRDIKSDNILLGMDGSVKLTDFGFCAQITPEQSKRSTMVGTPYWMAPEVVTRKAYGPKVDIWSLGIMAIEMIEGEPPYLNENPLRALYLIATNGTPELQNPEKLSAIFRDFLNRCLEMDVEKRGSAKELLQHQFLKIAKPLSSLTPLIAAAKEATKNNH
Mast/stem cell growth factor receptor Kit (Homo sapiens, UniProt P10721, D816V), sequence (P10721 26-976 D816V limits assumed): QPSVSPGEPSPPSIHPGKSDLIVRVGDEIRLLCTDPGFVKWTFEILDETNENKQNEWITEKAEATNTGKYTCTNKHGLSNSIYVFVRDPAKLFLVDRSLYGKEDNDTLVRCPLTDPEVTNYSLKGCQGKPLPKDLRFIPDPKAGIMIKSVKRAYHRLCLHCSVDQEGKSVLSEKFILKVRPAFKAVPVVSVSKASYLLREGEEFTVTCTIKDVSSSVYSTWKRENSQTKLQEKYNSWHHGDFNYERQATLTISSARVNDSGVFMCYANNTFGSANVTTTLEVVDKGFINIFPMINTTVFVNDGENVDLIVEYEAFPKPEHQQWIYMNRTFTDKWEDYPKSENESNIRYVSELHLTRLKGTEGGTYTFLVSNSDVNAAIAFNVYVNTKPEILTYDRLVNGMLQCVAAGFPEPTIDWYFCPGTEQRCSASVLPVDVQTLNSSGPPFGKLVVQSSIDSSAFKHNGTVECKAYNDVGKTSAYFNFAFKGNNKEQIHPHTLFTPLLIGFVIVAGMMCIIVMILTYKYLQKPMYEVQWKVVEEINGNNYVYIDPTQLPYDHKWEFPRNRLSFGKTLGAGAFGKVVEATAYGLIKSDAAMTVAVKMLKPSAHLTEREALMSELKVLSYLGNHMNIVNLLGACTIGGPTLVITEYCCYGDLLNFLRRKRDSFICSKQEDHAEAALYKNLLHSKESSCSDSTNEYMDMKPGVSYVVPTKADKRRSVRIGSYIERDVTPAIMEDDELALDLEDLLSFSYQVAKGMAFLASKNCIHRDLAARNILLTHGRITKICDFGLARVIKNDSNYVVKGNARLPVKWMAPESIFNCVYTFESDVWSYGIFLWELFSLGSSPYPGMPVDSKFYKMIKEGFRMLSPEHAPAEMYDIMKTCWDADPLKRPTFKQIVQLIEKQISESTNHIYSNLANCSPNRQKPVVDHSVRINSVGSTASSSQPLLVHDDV
Dual specificity tyrosine-phosphorylation-regulated kinase 1B, sequence (Q9Y463 whole entry, the tested form may be a part): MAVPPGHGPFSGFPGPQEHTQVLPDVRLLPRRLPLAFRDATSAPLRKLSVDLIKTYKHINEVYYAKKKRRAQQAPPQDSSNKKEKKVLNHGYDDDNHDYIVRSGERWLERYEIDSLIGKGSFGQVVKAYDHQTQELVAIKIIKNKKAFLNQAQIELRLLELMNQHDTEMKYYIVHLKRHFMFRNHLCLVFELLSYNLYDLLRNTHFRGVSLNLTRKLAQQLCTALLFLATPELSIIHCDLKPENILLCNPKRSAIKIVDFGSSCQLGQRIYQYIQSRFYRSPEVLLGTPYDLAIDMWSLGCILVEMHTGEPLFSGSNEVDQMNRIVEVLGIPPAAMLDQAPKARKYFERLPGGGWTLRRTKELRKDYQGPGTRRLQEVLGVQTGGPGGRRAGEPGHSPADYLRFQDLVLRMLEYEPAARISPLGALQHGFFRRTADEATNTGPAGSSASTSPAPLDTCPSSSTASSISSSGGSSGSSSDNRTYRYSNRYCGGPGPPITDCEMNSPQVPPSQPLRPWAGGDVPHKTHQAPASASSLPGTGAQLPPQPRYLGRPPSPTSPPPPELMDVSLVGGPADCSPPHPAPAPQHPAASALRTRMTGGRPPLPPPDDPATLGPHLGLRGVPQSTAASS

CC(C)CN(C(=O)c1cccnc1)c1c2ccccc2c(=O)n2c1[nH]c1ccccc12
Activity [1]: 0.7%
Activity [2]: Dose-dependent effect
Kd [3]: ≥ 5 µM
Activity [4]: 18.12%
Kd [5]: ≥ 5 µM
Kd [6]: ≥ 5 µM
Activity [7]: 100%
Activity [8]: 100%
Kd [9]: ≥ 5 µM
Kd [10]: ≥ 5 µM
Kd [11]: ≥ 5 µM
Kd [12]: ≥ 5 µM
Activity [13]: 100%
Activity [14]: 100%
Activity [15]: 94%
Activity [16]: Dose-dependent effect
Kd [17]: ≥ 5 µM
Kd [18]: ≥ 5 µM
Kd [19]: ≥ 5 µM
Kd [20]: ≥ 5 µM
Kd [21]: ≥ 5 µM
Kd [22]: ≥ 5 µM
Kd [23]: ≥ 5 µM
Activity [24]: 80%
Kd [25]: ≥ 5 µM
Kd [26]: ≥ 5 µM
Activity [27]: 100%
